An excerpt weighted towards active compounds, which were near 2% of everything screened.
ARFGAP1 inhibitor: inhibits rat ARF GTPase activating protein 1; Q62848; Arfgap1-stimulated ARF1 GTP hydrolysis, GDP FP detection; inhibition, % at 16.5 µM; 360,000 compounds, 0.26% hits; AID 651572;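 active means inhibition above a per-plate limit, mean inhibition of low control wells plus 3 SD, cut at about 25% in these data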
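Repeats: one replicate per compound; assay system: rat Arfgap1 catalytic domain, aa 1-136; times: enzyme reaction 120 min at 25 °C after 20 min preincubation; detection: FP of antibody-bound GDP Alexa 633 tracer, ex 620/em 688 nm; benchmarks: high control wells lacking Arfgap1, low control full reaction with DMSO; reagent: human ARF1(Δ1-17)-GTP substrate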
TCR CD3 inh: blocks the human TCR-CD3 interaction; TAMRA-labeled TCR probe fluorescence, biochemical; inhibition, % at 9.4 µM; 360,000 compounds, 0.37% hits; in the data active means inhibition above about 19%;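 further: recombinant mutant TCR 2C K166C tagged with TAMRA read by polarization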
UHRF1 binding: UHRF1 methyl-DNA binding inhibition | AID 687016 | 370,000 compounds, 0.75% hits | inhibition, % at 4.4 µM | UHRF1 binding to methylated oligo, TR-FRET | Q96T88; in the data active means inhibition above about 21%;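 further: UHRF1 SRA domain binding a hemimethylated CpG hairpin DNA probe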
MBD2 inh: inhibitors of human MBD2 binding to methylated oligonucleotide; Q9UBB5; TR-FRET; inhibition, % at 4.4 µM; 370,000 compounds, 0.31% hits; in the data active means inhibition above about 13%
ASAP1 inh: blocks human ASAP1-stimulated Arf1 GTP hydrolysis | GDP FP detection | 360,000 compounds, 0.19% hits | inhibition, % at 16.5 µM | Q9ULH1; in the data active means inhibition above about 25%
Target sequence (Q9ULH1 325-724 limits assumed): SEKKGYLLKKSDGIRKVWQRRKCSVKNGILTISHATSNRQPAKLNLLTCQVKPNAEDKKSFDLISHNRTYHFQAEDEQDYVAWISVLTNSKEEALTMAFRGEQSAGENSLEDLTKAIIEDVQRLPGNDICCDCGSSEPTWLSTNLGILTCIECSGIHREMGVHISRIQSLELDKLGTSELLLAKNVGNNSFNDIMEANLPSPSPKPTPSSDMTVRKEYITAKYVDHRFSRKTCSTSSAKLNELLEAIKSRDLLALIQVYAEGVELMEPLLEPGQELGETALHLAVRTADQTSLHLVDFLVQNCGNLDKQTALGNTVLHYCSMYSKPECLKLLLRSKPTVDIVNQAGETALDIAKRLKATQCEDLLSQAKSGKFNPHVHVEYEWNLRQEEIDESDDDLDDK
LEDGF integ inh: blocks HIV-1 LEDGF/p75-dependent DNA integration; TR-FRET IN-LEDGF/p75 DNA integration, Eu/Cy5; inhibition, % at 3.7 µM; 370,000 compounds, 0.64% hits; AID 743269;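 active means inhibition above the screen-wide mean plus 3 SD, cut at about 13% in these data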;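 further: signal is the Cy5 over europium emission ratio at 671 and 618 nm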
IN multimer act: counter-screen for LEDGF/p75 integration inhibitors: HIV-1 integrase multimerization activators | 2,000 compounds, 17% hits | TR-FRET HIV-1 integrase multimerization, biochemical | shares compounds with LEDGF integ inh | AID 1053131 | activation, % at 7.7 µM; in the data active means activation above about 8.9%
TR-FRET interf: counter-screen for LEDGF/p75 integration inhibitors: TR-FRET optical interference; AID 1053135; 2,000 tested, under 10 active; shares compounds with LEDGF integ inh; TR-FRET optical interference counterscreen, HIV-1 IN multimerization; inhibition, % at 7.7 µM;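 active means inhibition above the mean over all tested compounds plus 3 SD, which no compound reached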
LEDGF integ conf: confirmation of HIV-1 LEDGF/p75-dependent integration inhibitors. shares compounds with LEDGF integ inh. TR-FRET LEDGF/p75-dependent HIV-1 integration, biochemical. 2,000 compounds, 36% hits. inhibition, % at 3.7 µM. AID 1053136; in the data active means inhibition above about 14%
Hits are given with their value; n = inactive; x = no result given.

SMILES	ARFGAP1 inhibitor	TCR CD3 inh	UHRF1 binding	MBD2 inh	ASAP1 inh	LEDGF integ inh	IN multimer act	TR-FRET interf	LEDGF integ conf
CCC(CC)NC(=O)Cc1ccc(S(=O)(=O)N2CCOCC2)s1	n	n	n	n	n	16	n	n	n
Cc1ccc(NC(=O)NNC(=O)COc2ccc3ccccc3c2)cc1	n	n	n	n	n	n	x	x	x
Cc1cc([N+](=O)[O-])ccc1NC(=O)Cc1ccc(F)cc1	n	n	n	n	n	85.5	n	n	n
CCc1nnc(NC(=O)CCC(=O)NC2CCCCC2)s1	n	n	n	n	n	n	x	x	x
NC(=O)C1(c2ccccc2)CCC(=O)N1c1ccccc1 (stereo not given)	n	n	n	n	n	35	n	n	n
COc1cccc(/C=C2\Oc3cc(OCC(=O)N4CCCCC4)ccc3C2=O)c1OC	n	n	n	n	n	n	x	x	x
Cc1cc2cc(C(c3nnnn3CC3CCCO3)N3CCCc4ccccc43)c(=O)[nH]c2cc1C (stereo not given)	n	n	n	n	n	n	x	x	x
COC(=O)[C@H](CCSC)NC(=O)Cn1cc(C)c(=O)[nH]c1=O	n	n	n	n	n	n	x	x	x
Cc1c(C(=O)Nc2cccc(Cl)c2)c2ccccn2c1CCc1ccncc1	n	n	n	n	n	n	x	x	x
Cc1nnc(NC(=O)CSc2nnc(-c3ccccc3)n2C)s1	n	n	n	n	n	18.0	n	n	n
COC(=O)\C(C(C)=O)=C(/C=C/C=C/C=C/N(C)C)N(C)C	n	n	55	n	n	56	n	n	59
CC(CCc1ccccc1)NC(=O)CN1CCc2ccccc2C1 (stereo not given)	n	n	22	n	n	15	n	n	n
Cc1nnc(N/N=C/c2c(Cl)cccc2Cl)n1N	n	n	n	n	n	35	n	n	n
O=C(NNC(=O)c1cccc2ccccc12)c1ccc(-c2ccccc2)cc1	n	n	n	n	n	n	x	x	x
CCN(CC)c1ccc(NC(=O)Nc2ccc(C(C)=O)cc2)cc1	n	n	n	n	n	n	x	x	x
NC(=Nc1ccc(N)cc1)C(N)=Nc1ccc(N)cc1	n	n	n	n	n	39	n	n	n
COCc1cc(N2CCN(C(=O)OC(C)(C)C)C[C@@H]2C)ccc1N1C[C@@H](C)O[C@@H](C)C1	n	n	n	n	n	n	x	x	x
C/C=C(/C)C(=O)O[C@@H]1c2c(ccc3ccc(=O)oc23)OC(C)(C)[C@@H]1OC(=O)/C(C)=C\C	n	n	n	n	n	n	x	x	x
O=C(CNC(=O)c1ccc2c(c1)OCCO2)N/N=C/c1cccc(Br)c1	n	n	n	n	n	n	x	x	x
COc1cccc(/C=N/NC(=O)c2cc3c(OC)ccc(OC)c3[nH]2)c1O	n	n	n	n	n	n	x	x	x
Cn1c(=O)c2cc(S(=O)(=O)N3CCN(c4ccccc4Cl)CC3)ccc2n(C)c1=O	x	x	n	n	x	n	x	x	x
Cc1cc(/C=N/O)c(C)n1-c1ccc(Br)cc1	n	n	n	n	n	18	n	n	n
Cn1nc(C(C)(C)C)cc1NC(=O)C1(C)CCN1C(=O)C1(c2ccccc2)CCCC1 (stereo not given)	n	n	n	n	n	n	x	x	x
S=C(Nc1ccccc1I)OC1CCC12CCC(c1ccccc1)CC2 (stereo not given)	x	x	n	n	x	n	x	x	x
CCN(CC(=O)Nc1ccccc1C(F)(F)F)C(=O)CSCc1ccc(C)cc1	n	n	n	n	n	n	x	x	x
NS(=O)(=O)c1ccc(NC(=O)CSc2nc3c(cnn3-c3ccccn3)c(=O)[nH]2)cc1	n	n	n	n	n	n	x	x	x
Cc1nnc(N/N=C/c2cc(C)n(-c3ccc(F)cc3)c2C)n1N	n	n	n	n	n	45	n	n	n
